Experimental data taken from ChEMBL document CHEMBL2331355, “Synthesis, structure activity relationship and mode of action of 3-substitutedphenyl-1-(2,2,8,8-tetramethyl-3,4,9,10-tetrahydro-2H,8H-pyrano[2,3-f]chromen-6-yl)-propenones as novel anticancer agents in human leukaemia HL-60 cells” (Eur J Med Chem, 2013).

Assays:
Format in all cases: functional
[1] = system: ASPC1; assay: Growth inhibition of human AsPC1 cells at 50 uM after 48 hrs by MTT assay; conditions: ASPC1, 48 h, read-out: GI
How it was run: (§1)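 Single-concentration MTT screen at 50 µM over 48 h in 96-well plates. Compounds giving >50% inhibition were rescreened at 30 µM. OD read at 570 nm, reference 620 nm. Result expressed as % growth inhibition versus untreated control. Mitomycin C, adriamycin or 5-fluorouracil used as positive controls. Mean ± SD of three independent experiments.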

[2] = system: MCF7; assay: Growth inhibition of human MCF7 cells at 50 uM after 48 hrs by MTT assay; conditions: MCF7, 48 h, read-out: GI; how it was run: as §1
[3] = system: HL-60; assay: Growth inhibition of human HL60 cells at 50 uM after 48 hrs by MTT assay; conditions: HL-60, 48 h, read-out: GI; how it was run: as §1
[4] = system: PC-3; assay: Growth inhibition of human PC3 cells at 50 uM after 48 hrs by MTT assay; conditions: PC-3, 48 h, read-out: GI; how it was run: as §1
[5] = system: MIA PaCa-2; assay: Growth inhibition of human MIAPaCa2 cells at 50 uM after 48 hrs by MTT assay; conditions: MIA PaCa-2, 48 h, read-out: GI; how it was run: as §1
[6] = system: Caco-2; assay: Growth inhibition of human Caco2 cells at 50 uM after 48 hrs by MTT assay; conditions: Caco-2, 48 h, read-out: GI; how it was run: as §1
[7] = system: MDA-MB-435; assay: Growth inhibition of human MDA-MB-435 cells at 50 uM after 48 hrs by MTT assay; conditions: MDA-MB-435, 48 h, read-out: GI; how it was run: as §1
[8] = system: PC-3; assay: Growth inhibition of human PC3 cells at 10 uM after 48 hrs by MTT assay; conditions: PC-3, 48 h, read-out: GI
How it was run: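 MTT assay. Suspension or adherent cells were exposed to compound for 48 h. OD was read at 570 nm (reference 620 nm), with untreated control OD set as 100% viability. Results are percent growth inhibition, mean ± SD of three independent experiments.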

Row | Compound | inhibition of growth at 50 µM [1] [%] | inhibition of growth at 50 µM [2] [%] | inhibition of growth at 50 µM [3] [%] | inhibition of growth at 50 µM [4] [%] | inhibition of growth at 50 µM [5] [%] | inhibition of growth at 50 µM [6] [%] | inhibition of growth at 50 µM [7] [%] | inhibition of growth at 10 µM [8] [%]
1 | CC(=O)c1cc2c(c3c1OC(C)(C)CC3)OC(C)(C)CC2 | 5 | 18 | 25 | 19 | 25 | 20 | 2 | –
2 | COc1ccc(/C=C/C(=O)c2cc3c(c4c2OC(C)(C)CC4)OC(C)(C)CC3)cc1 | 12 | 7 | 5 | 63 | 30 | 16 | 53 | –
3 | CO[C@@]12[C@H](COC(N)=O)C3=C(C(=O)C(C)=C(N)C3=O)N1C[C@@H]1N[C@@H]12 [MITOMYCIN] | – | – | – | – | – | – | – | 68
4 | Cc1ccc(/C=C/C(=O)c2cc3c(c4c2OC(C)(C)CC4)OC(C)(C)CC3)cc1 | 2 | 15 | 18 | 48 | 41 | 11 | 38 | –
5 | CC1(C)CCc2cc(C(=O)/C=C/c3ccc(F)cc3)c3c(c2O1)CCC(C)(C)O3 | 28 | 17 | 38 | 59 | 38 | 12 | 52 | –
6 | CC1(C)CCc2cc(C(=O)/C=C/c3cccc(Cl)c3)c3c(c2O1)CCC(C)(C)O3 | 24 | 16 | 60 | 59 | 24 | 31 | 54 | –
